# A selection: hits, their analogues and other compounds. The true share with any hit is near 3.9%.
# SR-BI HDL uptake – blocks mouse SR-BI lipid uptake from DiI-HDL; AID 488896; ldlA[mSR-BI] CHO cells, DiI-HDL uptake fluorescence, 3 h; inhibition, % at 12.5 µM; 320,000 compounds, 0.96% hits;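 active means mean replicate inhibition of at least 70% and a set share of replicates each scoring 70 or more; inconclusive means meets just one of the two criteria; inactive means fails both criteria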;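 further: 0% = median of neutral control wells and 100% = median of positive control wells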
# SR-BI DiI-HDL act – activators of SR-BI mediated HDL lipid uptake; CHO ldlA[mSR-BI] cells, DiI-HDL uptake fluorescence, 3 h; 100 = double the neutral-control signal; activation, % at 12.5 µM; 320,000 compounds, 0.096% hits; AID 504775;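 active means mean replicate activation of at least 60% and every replicate at or above 60%; inconclusive means mean or all-replicate condition met, but not both; inactive means mean below 60% and not all replicates reaching 60%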;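 further: 0% = median plate neutral-control signal and 100% = twice that signal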
#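 system = CHO ldlA[mSR-BI] cells, LDL receptor-null, SR-BI overexpressing | medium = Ham's F12 with 0.5% BSA, HEPES 25 mM, pH 7.4 | probe or stimulus = DiI-HDL 10 µg/mL | compound dosing = single-point compound dose | incubation = compound exposure 3 h, 37 °C | technique = DiI fluorescence, bottom read | read-out = cell-associated DiI fluorescence as measure of HDL uptake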
# AHR activator – activates the human aryl hydrocarbon receptor. 320,000 compounds, 2.5% hits. AID 2796. P35869. activation, % at 5 µM. AHR-responsive luciferase reporter cells, luminescence; in the data active means activation above about 47%;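 further: 0% = vehicle wells and 100% = reference agonist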
# Target sequence (P35869 whole entry, looked up): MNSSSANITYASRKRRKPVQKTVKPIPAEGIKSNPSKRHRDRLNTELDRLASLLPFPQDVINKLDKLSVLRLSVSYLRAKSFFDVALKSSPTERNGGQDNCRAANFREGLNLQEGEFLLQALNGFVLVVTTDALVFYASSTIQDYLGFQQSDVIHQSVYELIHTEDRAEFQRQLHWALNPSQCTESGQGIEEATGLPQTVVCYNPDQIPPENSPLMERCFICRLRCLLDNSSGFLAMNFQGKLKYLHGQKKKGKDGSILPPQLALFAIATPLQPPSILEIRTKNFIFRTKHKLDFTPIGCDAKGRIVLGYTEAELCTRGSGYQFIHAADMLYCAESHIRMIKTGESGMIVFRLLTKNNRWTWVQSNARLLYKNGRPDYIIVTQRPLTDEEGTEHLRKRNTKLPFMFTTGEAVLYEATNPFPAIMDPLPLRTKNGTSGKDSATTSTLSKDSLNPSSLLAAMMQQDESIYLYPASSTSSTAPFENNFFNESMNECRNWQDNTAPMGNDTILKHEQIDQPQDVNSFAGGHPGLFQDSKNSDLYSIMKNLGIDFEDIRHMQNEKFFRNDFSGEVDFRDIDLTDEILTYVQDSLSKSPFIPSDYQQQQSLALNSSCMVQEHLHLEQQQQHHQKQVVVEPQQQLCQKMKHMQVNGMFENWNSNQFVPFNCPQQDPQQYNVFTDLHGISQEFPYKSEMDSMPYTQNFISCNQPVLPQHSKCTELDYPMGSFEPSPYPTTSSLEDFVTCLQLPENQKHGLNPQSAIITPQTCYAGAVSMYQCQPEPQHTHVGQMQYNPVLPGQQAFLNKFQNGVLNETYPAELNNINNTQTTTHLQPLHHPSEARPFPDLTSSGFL
# GAA850 FXN act – frataxin GAA850 promoter activation; HEK293 lucGAA850 FXN promoter luciferase reporter, 24 h; percent of 10 µM SAHA response; activation, % at 6 µM; 360,000 compounds, 0.56% hits; AID 540364;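 active means activation above the average of all compounds screened plus 3 SD, cutoff fixed separately per campaign, cut at about 7.5% in these data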;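 further: 0% = DMSO wells and 100% = 10 µM SAHA wells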
# ABCB6 inh 2 – inhibitors of human ABC transporter ABCB6 | K562-ABCB6 porphyrin accumulation, flow cytometry, 1 h; stronger effect = lower value | Q9NP58 | 360,000 compounds, 0.19% hits | AID 602162 | fluorescence ratio to DMSO, % at 10 µM;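 active means fluorescence ratio to DMSO below 75%, the collection mean minus 3 SD; inconclusive means too few cells collected in the well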;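 further: signal is porphyrin accumulated inside mitochondria; 100% equals median channel fluorescence of DMSO control wells; lower ratio means ABCB6 inhibition with less porphyrin fluorescence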
# HIF act – HIF pathway transcriptional activation | activation, % at 7.5 µM (by protocol) | 300,000 compounds, 0.32% hits | U2OS HRE-luciferase reporter, luminescence; normalized: DMSO 0%, desferrioxamine 100%;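 active means mean activation of at least 10% of the iron chelator positive control signal, with at least half of replicates also reaching 10%; inconclusive means mean and replicate majority disagree about reaching 10%; inactive means mean and most replicates under 10%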
# AHR act confirm – human AHR activation, confirmation; shares compounds with AHR activator; human cells, AHR-responsive luciferase reporter, luminescence; activation, % at 9 µM; 2,300 compounds, 87% hits; AID 2845; in the data active means activation above about 49%;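 further: HepG2 hepatoma cells carrying a DRE-driven firefly luciferase reporter; 0% = vehicle wells and 100% = reference agonist wells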
# PXR counter – activates human PXR in AHR activator counter-screen; shares compounds with AHR activator; cell-based PXR reporter, luciferase luminescence; activation, % at 11.6 µM; 2,300 compounds, 88% hits; in the data active means activation above about 11%;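 further: human hepatoma DPX-2 cells expressing full-length human PXR; 0% = DMSO and 100% = reference agonist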
# DiI quench – DiI fluorescence quenching in cell-free counter-screen; AC50, µM (highest dose often 35 µM), without a hit: top-dose activity change, negative = quenching; cell-free DiI-HDL fluorescence quenching, 30 min; shares compounds with SR-BI HDL uptake; AID 540326; 470 compounds, 20% hits;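 active means quenching, a falling signal, with AC50 below a set limit tied to the top valid dose, actives reach about 32 µM in these data; inconclusive means no clear call, values can overlap the other calls; inactive means rising signal, and the rest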
# GAA30 counter – GAA30 FXN promoter activation counter-screen | shares compounds with GAA850 FXN act | HEK293 lucGAA30 FXN promoter luciferase, 24 h; DMSO = 0%, 5 µM ipriflavone = 100% | activation, % at 6 µM | 1,900 compounds, 66% hits | AID 588350;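 active means mean activation above the mean of solvent-only control wells plus 3 SD, cut at about 22% in these data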;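 further: counterscreen of GAA850 promoter hits where activity marks nonselective or luminescence artifacts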
# GAA850 confirm – GAA850 FXN promoter activation confirmation | 1,900 compounds, 86% hits | AID 588351 | shares compounds with GAA850 FXN act | HEK293 lucGAA850 FXN promoter luciferase reporter, 24 h; 100% = activation by SAHA | activation, % at 6 µM;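 active means mean activation above a set limit taken from the primary screen, cut at about 8% in these data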;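 further: 0% = DMSO wells and 100% = 10 µM SAHA wells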
# ABCB6 inh CP1 – inhibitors of human ABC transporter ABCB6 | shares compounds with ABCB6 inh 2 | K562-ABCB6 porphyrin accumulation, flow cytometry, 1 h; stronger effect = lower value | ratio response (% of DMSO), % at 10 µM | 700 tested, under 10 active | AID 602430;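 active means repeat-averaged ratio response below 75% of DMSO, the collection mean minus 3 SD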;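 further: median porphyrin fluorescence at 575 nm with 488 nm excitation from mitochondria; lower ratio means less porphyrin signal so ABCB6 inhibition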
# * marks the source's active call; other numbers are inactive results; ? = inconclusive; . = no result given.
SMILES,SR-BI HDL uptake,SR-BI DiI-HDL act,AHR activator,GAA850 FXN act,ABCB6 inh 2,HIF act,AHR act confirm,PXR counter,GAA30 counter,GAA850 confirm,others
Nc1c(Br)cc2oc(-c3ccccc3)nc2c1Br,0,0,84*,7.9*,102,2,134*,13*,102*,41*,
COc1ccc(C(C#N)CCC2OCCO2)cc1OC (centres undefined),-6,6,0,0,91,.,.,.,.,.,
C=CCc1c(C)nc(-c2ccccc2)nc1Nc1ccccc1O,101*,-101,121*,7.9*,183,0,88*,134*,30*,21*,
Cc1ccc(/C=N/NC(=O)c2cccs2)cc1[N+](=O)[O-],25,-25,14,8.3*,95,4,.,.,103*,42*,
Cc1cccc(Nc2nc(-c3cccs3)cs2)n1,52,-52,87*,7.7*,106,1,161*,21*,115*,41*,
OCCOCCn1c(CCNc2nc(-c3ccc(F)cc3)cs2)nc2cc(C(F)(F)F)ccc21,17,-17,91*,0,73*,0,50*,27*,.,.,ABCB6 inh CP1=100
Cc1nnc(NC(=O)CS(=O)(=O)Cc2ccccc2)s1,-10,10,.,0,106,1,.,.,.,.,
Fc1ccc(C2CCCN2Cc2nc(-c3cnccn3)no2)cc1 (centres undefined),-2,2,11,0,104,0,.,.,.,.,
Cn1c(/C=N/Nc2nc3ccccc3[nH]2)nc2ccccc21,2,-2,88*,8.5*,100,8,60*,9,-33,-10,
Cc1ccc(C)c(Cn2nnc3c(=O)[nH]c(C4CCN(C(=O)c5ccco5)CC4)nc32)c1,-12,12,-1,0,102,-14,.,.,.,.,ABCB6 inh CP1=102
CCCCC(=O)Nc1nnc(SCC(=O)NC2CC2)s1,.,.,3,-2,102,0,.,.,.,.,
C/C(N)=C(/C#N)C(=O)COC(=O)C1CCN(S(=O)(=O)c2cccs2)CC1,-8,8,-1,-1,104,.,.,.,.,.,ABCB6 inh CP1=101
Cc1ccc(C2CC(=O)C(C=NCCN3CCN(CC(=O)Nc4cc(C)cc(C)c4)CC3)=C(O)C2)cc1 (centres undefined),8,-8,.,8.5*,105,.,.,.,13,6,
CC1Cc2ccccc2N1C(=O)COc1ccc2c(c1)OCO2 (centres undefined),12,-12,84*,8.0*,91,1,95*,66*,79*,24*,
COc1cc(/C=C(\C#N)c2nc3ccccc3[nH]2)ccc1OC(=O)c1ccco1,26,-26,100*,7.8*,96,2,29,14*,119*,35*,
O=C(COC(=O)Cc1c(Cl)cccc1Cl)NC1CCCC1,20,-20,-3,0,100,.,.,.,.,.,
CC(=O)Nc1sc2c(c1-c1nc3ccccc3s1)CCN(C(C)C)C2,37,-37,172*,34*,129,.,70*,.,-33,91*,
COC(=O)C(NC(=O)CCc1nnc2ccc(N3CCC(C)CC3)nn12)C(C)C (centres undefined),-9,9,1,0,97,-1,.,.,.,.,ABCB6 inh CP1=117
CCCCn1c(-c2cccs2)nc2nc3ccccc3nc21,20,-20,25,2,100,0,.,.,.,.,
Clc1nc2ccccc2cc1/C=N/Nc1nc2ccccc2[nH]1,10,-10,83*,8.4*,111,1,73*,21*,128*,44*,
CCOC(=O)Nc1nc(-c2ccccc2)c(C(=O)c2ccccc2)s1,75*,-75,16,2,93,1,.,.,.,.,DiI quench=-2%
CCCCNC(=O)CCn1c(=O)c2ccccc2n(CC(=O)NCCc2ccc(OC)c(OC)c2)c1=O,.,.,-2,0,92,0,.,.,.,.,
COCC(=O)Nc1nnc(-c2ccc(C(C)(C)C)cc2)s1,-14,14,86*,8.3*,94,1,99*,30*,124*,37*,
CC(=O)c1cccc(-c2ccnc3c2CC(C(=O)Nc2cccc(N(C)C)c2)O3)c1 (centres undefined),.,.,.,-4,92,.,.,.,.,.,ABCB6 inh CP1=99
COc1ccc(-c2cc(C(=O)O)nc3ccc4ccccc4c23)cc1OC,7,-7,0,0,98,2,.,.,.,.,
SMILES,SR-BI HDL uptake,SR-BI DiI-HDL act,AHR activator,GAA850 FXN act,ABCB6 inh 2,HIF act,AHR act confirm,PXR counter,GAA30 counter,GAA850 confirm,others
CN(C(=O)COn1nnc2ccc(S(=O)(=O)N3CCOCC3)cc21)c1ccccc1,8,-8,3,0,94,1,.,.,.,.,DiI quench=-3%
O=C(CSc1nc2ccccc2[nH]1)c1ccc2c(c1)OCO2,9,-9,13,0,97,3,.,.,.,.,
CC(C)c1ccc(NC(=O)N2CCc3ccccc3C2)cc1,22,-22,114*,9.0*,91,1,96*,93*,113*,32*,
O=C(NCCC1=CCCCC1)C1CCC(=O)N(Cc2cccc(C(F)(F)F)c2)C1 (centres undefined),-6,6,2,-1,98,0,.,.,.,.,
CNC(C)C#Cc1ccc2oc3cc(C)c(C)cc3c(=O)c2c1 (centres undefined),62,-62,-8,6,109,5,.,.,.,.,
Nc1nc(-c2cccnc2)nc2sc3c(c12)CCCC3,11,-11,118*,10*,101,1,90*,72*,108*,53*,
COc1ccc(CN2CCN(C(=O)c3ccc(S(=O)(=O)NCc4ccco4)cc3)CC2)cc1F,?,-72,.,-2,98,.,.,.,.,.,DiI quench=-2%
O=C(CSC1=NCCN1)Nc1cccc([N+](=O)[O-])c1,82*,-82,3,9.5*,96,4,.,.,43*,22*,
CCN1CCN(C(=O)CN(c2ccc(F)cc2)S(=O)(=O)c2ccc(OC)c(OC)c2)CC1,-19,19,0,2,94,-2,.,.,.,.,

# Screening results (PubChem BioAssay)
